In ChEMBL document CHEMBL1121573, “2-(Aminomethyl)phenols, a new class of saluretic agents. 1. Effects of nuclear substitution” (J Med Chem, 1980) one finds Duration, Diuretic activity and MAP data, which are given here for one compound.

For data set [1], the species on record is Rattus norvegicus. The data set is described as follows: Time taken for the decrease in arterial pressure was measured. Format: functional, Artery.
Data set [2] has as its system Canis familiaris. The data set is described as follows: Oral diuretic activity was evaluated by measuring Na+ excretion in dog at 0.625 mg/kg after ip administration. The class given is ADME, organism-based, Canis lupus familiaris, Urine. More on the design: dose 0.625 mg/kg, route intraperitoneal. The following applies: in vivo. Summed up: (§1)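 Spontaneous urine was pooled with bladder urine collected by catheterization at 6 h. Volume was measured and Na+, K+ and Cl− were determined by standard methods. Values are geometric means.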

The test system of data set [3] is Rattus norvegicus. The data set is described as follows: Oral diuretic activity was evaluated by measuring Cl- excretion in Rat at 81 mg/kg after ip administration. The class given is ADME, organism-based, Urine. On the set-up: dose 81 mg/kg, route intraperitoneal. The note with it: in vivo.
Data set [4] has as its system Canis familiaris. Nature of the data set: Oral diuretic activity was evaluated by measuring K+ excretion in dog at 0.625 mg/kg after […]. The class given is ADME, organism-based, Canis lupus familiaris, Urine. On the set-up: dose 0.625 mg/kg. The note with it: in vivo. Summed up: as §1
Data set [5] has as its system Rattus norvegicus. The data set is described as follows: Maximum fall in mean arterial blood pressure was measured in SH rats when compound was administered at 0.078 mg/kg perorally. Format: functional. The note with it: route oral.
Data set [6] has as its system Rattus norvegicus. The data set is described as follows: Oral diuretic activity was evaluated by measuring Cl- excretion in Rat at 3 mg/kg after ip administration. The class given is ADME, organism-based, Urine. More on the design: dose 3 mg/kg, route intraperitoneal. The following applies: in vivo.
Data set [7] concerns Canis familiaris. The data set is described as follows: Oral diuretic activity was evaluated by measuring Cl- excretion in dog at 0.312 mg/kg after ip administration. The class given is ADME, organism-based, Canis lupus familiaris, Urine. More on the design: dose 0.312 mg/kg, route intraperitoneal. The following applies: in vivo.
Data set [8] has as its system Rattus norvegicus. The data set is described as follows: Maximum fall in mean arterial blood pressure was measured in SH rats when compound was administered at 0.312 mg/kg perorally. Format: functional. The following applies: route oral.
The test system of data set [9] is Canis familiaris. Nature of the data set: Oral diuretic activity was evaluated by measuring Na+ excretion in dog at 5 mg/kg after ip administration. Format: ADME, organism-based, Canis lupus familiaris, Urine. On the set-up: dose 5 mg/kg. The note with it: in vivo. A digest of the protocol: (§2)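 Dogs; spontaneous urine was pooled with bladder urine drained by catheter at the end of 6 h. Urine volume was measured, and aliquots were assayed for Na+, K+ and Cl− by standard methods. Values are geometric means, expressed as mequiv over 0–6 h.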

The subject of data set [10] is Canis familiaris. The data set is described as follows: Oral diuretic activity was evaluated by measuring K+ excretion in dog at 2 mg/kg after ip administration. Format: ADME, organism-based, Canis lupus familiaris, Urine. More on the design: dose 2 mg/kg, route intraperitoneal. The note with it: in vivo. A digest of the protocol:
as §1

The subject of data set [11] is Canis familiaris. Nature of the data set: Oral diuretic activity was evaluated by measuring K+ excretion in dog at 5 mg/kg after ip administration. Format: ADME, organism-based, Canis lupus familiaris, Urine. The following applies: in vivo. More on the design: dose 5 mg/kg, route intraperitoneal. Summed up: as §1
Data set [12] has as its system Rattus norvegicus. The data set is described as follows: Maximum fall in mean arterial blood pressure was measured in SH rats when compound was administered at […] mg/kg perorally. The class given is functional. The following applies: route oral.
Data set [13] relates to Canis familiaris. Nature of the data set: Compound administered intravenously was evaluated for salidiuretic activity measured as sodium ion excretion in Dog. The class given is ADME, organism-based, Canis lupus familiaris, Urine. The following applies: in vivo, iv. On the set-up: unit not given beside the values. Summed up: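 Conditioned female mongrel dogs, postabsorptive, water-loaded (500 mL po) 1 h before sodium pentobarbital anesthesia (30 mg/kg iv). Bladder catheter; creatinine 4 g sc; phosphate–mannitol buffer pH 7.4 infused (3.0 mL/min) throughout. […] Urine Na+ measured; response scored 0–6.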

Data set [14] relates to Canis familiaris. The data set is described as follows: Oral diuretic activity was evaluated by measuring Cl- excretion in dog at 5 mg/kg after ip administration. On the set-up: dose 5 mg/kg, route intraperitoneal. The following applies: in vivo. The class given is ADME, organism-based, Canis lupus familiaris, Urine.
For data set [15], the system named is Canis familiaris. Nature of the data set: Oral diuretic activity was evaluated by measuring Cl- excretion in dog at 0.625 mg/kg after ip administration. The note with it: in vivo. On the set-up: dose 0.625 mg/kg, route intraperitoneal. Format: ADME, organism-based, Canis lupus familiaris, Urine.
For data set [16], the system named is Canis familiaris. Nature of the data set: Oral diuretic activity was evaluated by measuring Na+ excretion in dog at 2 mg/kg after […]. The class given is ADME, organism-based, Canis lupus familiaris, Urine. The following applies: in vivo. More on the design: dose 2 mg/kg. A digest of the protocol:
as §2

For data set [17], the system named is Rattus norvegicus. Nature of the data set: Oral diuretic activity was evaluated by measuring K+ excretion in Rat at 3 mg/kg after po administration. The following applies: in vivo.
Data set [18] deals with Canis familiaris. The data set is described as follows: Oral diuretic activity was evaluated by measuring Na+ excretion in dog at 0.312 mg/kg after ip administration. Format: ADME, organism-based, Canis lupus familiaris, Urine. On the set-up: dose 0.312 mg/kg, route intraperitoneal. The note with it: in vivo. A digest of the protocol: as §1
In data set [19] the test system is Rattus norvegicus. Nature of the data set: Oral diuretic activity was evaluated by measuring Cl- excretion in Rat at 27 mg/kg after ip administration. The note with it: in vivo. The class given is ADME, organism-based, Urine. On the set-up: dose 27 mg/kg, route intraperitoneal.
In data set [20] the test system is Rattus norvegicus. The data set is described as follows: Compound administered orally was evaluated for salidiuretic activity measured as sodium ion excretion in Rat. Format: ADME, organism-based, Urine. The following applies: in vivo, po. A digest of the protocol: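 Female Charles-River rats (150–170 g), overnight on sugar diet with water ad libitum. Compound dissolved in DMF, diluted with water containing Tween 80 (final 4% DMF), given po in 5.0 mL; concurrent vehicle placebo. Three rats per metabolism cage; 0–5 h urine analysed for Na+, K+, Cl-. Values: mequiv × 100 per cage, geometric means of three cages per dose; scored 0–6 by Na+.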

Data set [21] concerns Canis familiaris. Nature of the data set: Oral diuretic activity was evaluated by measuring Cl- excretion in dog at 2 mg/kg after ip administration. The following applies: in vivo. Format: ADME, organism-based, Canis lupus familiaris, Urine. More on the design: dose 2 mg/kg, route intraperitoneal.
Data set [22] has as its system Canis familiaris. Nature of the data set: Oral diuretic activity was evaluated by measuring K+ excretion in dog at 0.312 mg/kg after ip administration. Format: ADME, organism-based, Canis lupus familiaris, Urine. More on the design: dose 0.312 mg/kg, route intraperitoneal. The note with it: in vivo.

Each structure is given as a SMILES string. Values joined by “and” are separate entries in the source; they are usually repeats but may differ in a detail not shown here. Equal entries are not always repeated.

`CC(C)(C)c1cc(I)c(O)c(CN)c1.Cl`: the Duration in the data set listed under Rattus norvegicus [1] was 18 h and >24 h. Also, the Diuretic activity in the data set with Canis familiaris [2] is reported as 22.3; in the data set on Rattus norvegicus [3], 4.89; with Canis familiaris [4], 5.1; in the data set on Rattus norvegicus [6], 2.11; with Canis familiaris [7], 19.28; in the data set on Canis familiaris [9], 56.8. In addition, the Diuretic activity with Canis familiaris [10] is on record as 9.3; with Canis familiaris [11] it was 9.9; with Canis familiaris [13] it was 6; in the data set with Canis familiaris [14], 69.6; in the data set with Canis familiaris [15], 30.3; with Canis familiaris [16] it was 44.9. Also, the Diuretic activity with Rattus norvegicus [17] is on record as 0.51; in the data set with Canis familiaris [18], 13.76; in the data set on Rattus norvegicus [19], 4.35; in the data set with Rattus norvegicus [20], 6; in the data set on Canis familiaris [21] it was 57; in the data set with Canis familiaris [22], 4.34. Also, the MAP came to 16 mmHg in the data set on Rattus norvegicus [5], 26 mmHg in the data set on Rattus norvegicus [8] and 38 mmHg in the data set with Rattus norvegicus [12].
